# Diaphorase act: compounds boosting diaphorase resazurin reduction – biochemical, uHTS, resorufin fluorescence, counter-screen for diaphorase-coupled primary assays, primary screen; hit rate 0.005% among 190,000; Diaphorase/resazurin coupled assay, 16 min; hits give high values; 1 = vehicle wells, 0 = NADH-free wells; activation factor at 20 µM; AID 1229, 2008;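 active means diaphorase activity raised at least twofold by the compound at 20 µM; inactive means activation factor below 2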
#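 Assay system: bacterial diaphorase enzyme (C. kluyveri) / Input: enzyme 0.07 U/mL final / Medium: 50 mM HEPES pH 7.4 with 4.542 mM MgCl2, 0.005% Tween 20 / Doses: single compound dose of 20 µM, 1% DMSO final / Incubation: 16 min enzyme reaction, ambient temperature / Signal: fluorescence, excitation 544 nm and emission 590 nm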
# PfG6PD inh: PfG6PD enzyme inhibitors, primary screen, biochemical, fluorescence intensity, uHTS. hit rate 0.78% among 350,000. PfGluPho enzyme, NADPH resazurin-diaphorase fluorescence. AID 504690, 2011. inhibition, % at 20 µM;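 active means inhibition reaching at least a set limit at 20 µM in the primary screen, cut at about 59% in these data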;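 further: 0% = DMSO wells with substrate and 100% = DMSO wells lacking glucose-6-phosphate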
# G6PDH CS: L. mesenteroides G6PDH inhibitors, counter-screen for G6PDH-coupled screening assays, biochemical, Leuconostoc mesenteroides enzyme. glucose-6-phosphate dehydrogenase [Leuconostoc mesenteroides]. Purified L. mesenteroides G6PDH, diaphorase/resazurin coupled fluorescence, 45 min. inhibition, % at 5 µM. hit rate 0.12% among 200,000. AID 1020, 2008
# L major viab: Leishmania major promastigote growth inhibition, primary screen. Leishmania major promastigotes, resazurin fluorescence viability. inhibition, % at 10 µM. hit rate 9% among 200,000. AID 1063, 2008;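 further: promastigotes grown with compound for 44 hours at 28 °C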
# DTT redox prof: compounds producing H2O2 with reducing agent – biochemical, NIH compound library profiling, artefact control for MLSCN library redox annotation, primary screen. DTT-dependent redox cycling H2O2, phenol red/HRP absorbance; 100% = 100 µM peroxide control, 0% = buffer. hit rate 0.03% among 200,000. AID 878, 2007. activation, % at 10 µM;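 active means activation of at least 50% relative to the plate's high and low controls in the primary single-dose screen; inactive means activation below 50%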;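 further: compound incubated with DTT at 0.8 mM final as the reducing agent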
# Diaph inh CS: diaphorase inhibitors and chemical oxidizers, primary screen, counter-screen for diaphorase-coupled primary assays, biochemical, uHTS, resorufin fluorescence; diaphorase resazurin-to-resorufin fluorescence, NADH, 16 min; bacterial (C. kluyveri) enzyme, not human; inhibition, % at 20 µM; hit rate 0.69% among 190,000;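 active means primary screen inhibition at 20 µM above a set limit, cut at about 50% in these data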;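 further: plate controls were DMSO with full reaction for no effect and wells lacking NADH for full effect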
#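 controls = No-NADH positive control and DMSO neutral control | system = Clostridium kluyveri diaphorase enzyme | timing = reaction incubation of 16 min at room temperature | signal = resorufin fluorescence 544/590 nm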
# * marks the source's active call; other numbers are inactive results; / = no result given. This is one part of a sample in which hits are shown more often than they occur. Unless noted, no stated cut-off is given here; in the data, active means inhibition above about 50%; inactive means the rest.
SMILES,Diaphorase act,PfG6PD inh,G6PDH CS,L major viab,DTT redox prof,Diaph inh CS
Cc1ccc(-n2cccc2/C=C2\C(=N)N3N=C(c4ccco4)SC3=NC2=O)cc1,0.4,-23.4,-1.9,13.5,0.2,55.5*
Cc1ncc(CO)c(/C=N/NC(=O)c2cc(Br)ccc2O)c1O,0.6,-21.5,-9.5,-8.9,-1.5,40.8
C/C(=N\NC(=S)Nc1cc(S(=O)(=O)N2CCOCC2)ccc1Cl)c1ccccc1F,0.7,-8.2,3.3,71.5*,0.2,26.2
COc1ccc(-c2nc3cc([N+](=O)[O-])ccc3o2)cc1,1.2,2.9,13.0,0.0,1.6,-22.3
COc1cccc(/C=C/C(=O)Nc2cccc(C(C)=O)c2)c1OC,0.9,38.9,-3.4,11.1,-2.0,6.4
O=C(/C=C/c1ccc(O)c([N+](=O)[O-])c1)c1ccc2ccccc2c1,/,7.1,/,/,/,/
O=C(c1cccc2ccccc12)N1CCC(N2CCN(c3ccccc3)CC2)CC1,0.8,2.0,5.1,95.1*,5.9,21.7
CN1CCC(OC(=O)c2ccc(Br)cc2)CC1,/,-8.7,/,84.9*,-5.2,/
COc1cc2c(cc1OC)C1(CCCC1)C(N)=C2C#N,0.7,8.2,13.6,99.6*,-0.3,30.1
O=C(/C=C/c1cccc([N+](=O)[O-])c1)c1ccc([N+](=O)[O-])o1,/,97.8*,/,/,/,/
Cc1ccc([N+](=O)[O-])c(OCCN2CCCCCC2)c1,1,17.3,16.5,97.4*,-0.3,-0.2
Cc1ccc(C(=O)C[n+]2ccc(Cc3ccccc3)cc2)cc1,0.9,0.3,0.3,85.9*,-2.2,11.5
Cc1ccc(Nc2nc(N)nc(CN3CCCCCC3)n2)c(C)c1,1,1.9,1.4,5.2,0.5,4.1
CC12CCC(=O)N1C(C(=O)Nc1nc(-c3ccccc3Cl)cs1)CS2 (stereo not given),/,13.7,/,/,/,/
CC(C)CN(C(=O)CN1C(=O)NC(c2ccccc2)(c2ccccc2)C1=O)C1CCS(=O)(=O)C1 (stereo not given),/,9.7,/,/,/,/
CCC(CNC(=O)c1c(C)nn(-c2ccccc2)c1Cl)c1ccccc1 (stereo not given),/,-10.3,/,/,/,/
COC(CN(C(=O)CCl)C(C(=O)NC1CCCC(C)C1C)c1ccc(C)cc1)OC (stereo not given),1,3.4,-8.7,99.6*,-0.1,-3.1
Cc1ccc(NC(=O)CNC(c2ccccc2)c2ccccc2)c(F)c1,0.9,25.9,0.2,71.2*,0.6,12.2
CN1CCN(C(=S)c2ccc(-c3cccc(Cl)c3Cl)o2)CC1,0.8,1.0,-7.7,95.1*,0.4,24.8
c1cnc(N2CCN(c3ncnc4c3oc3ccccc34)CC2)nc1,0.7,/,9.8,/,/,30.8
CC1CCCN(CC(O)COCC2COc3ccccc3O2)C1 (stereo not given),1.1,-10.6,5.4,85.9*,2.0,-7.5
O=C(CN1CCCc2ccccc21)NCCc1ccc(F)cc1,1,3.0,4.1,17.4,0.2,0.4
COc1ccc(Nc2ccnc3ccccc23)cc1,1.1,11.9,-0.3,100.6*,2.1,-12.8
CC(C)Oc1cccc(C(=O)NC(=S)Nc2ccccc2)c1,0.8,7.5,0.0,86.1*,0.4,18.8
